Assay outcomes as filed in PubChem BioAssay.
An excerpt weighted towards active compounds, which were near 1.9% of everything screened.
Runt-CBFb FRET: Runt domain-CBFb interaction inhibition. Cerulean-Runt/Venus-CBFb FRET ratio 530/480, 1 h. inhibition, % at 20 µM. actives 0.46% (n = 220,000);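 active = inhibition over about 50% at 20 µM in the single-dose screen, limit read from the data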;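 also: 0% = DMSO wells and 100% = excess unlabeled CBFb competitor control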
Target sequence (Q01196 whole entry, looked up, the tested form may be a part): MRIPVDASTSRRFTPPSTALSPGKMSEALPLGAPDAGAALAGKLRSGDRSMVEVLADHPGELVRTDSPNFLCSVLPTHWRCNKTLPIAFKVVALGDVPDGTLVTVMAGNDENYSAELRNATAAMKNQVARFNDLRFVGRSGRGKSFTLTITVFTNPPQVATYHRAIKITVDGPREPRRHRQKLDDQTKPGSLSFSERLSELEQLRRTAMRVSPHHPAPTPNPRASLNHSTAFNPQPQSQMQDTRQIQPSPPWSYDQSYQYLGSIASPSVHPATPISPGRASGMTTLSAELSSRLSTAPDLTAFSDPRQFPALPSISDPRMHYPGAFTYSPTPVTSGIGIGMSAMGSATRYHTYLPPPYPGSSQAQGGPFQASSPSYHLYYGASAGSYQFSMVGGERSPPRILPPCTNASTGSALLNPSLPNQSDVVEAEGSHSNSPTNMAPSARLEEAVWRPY
Target sequence (Q13951 whole entry, looked up, the tested form may be a part): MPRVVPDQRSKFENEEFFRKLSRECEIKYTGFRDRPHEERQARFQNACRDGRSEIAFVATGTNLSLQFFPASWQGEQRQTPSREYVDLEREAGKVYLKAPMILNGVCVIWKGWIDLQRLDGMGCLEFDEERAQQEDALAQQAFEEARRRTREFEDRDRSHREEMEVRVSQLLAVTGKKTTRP
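Assay system: Cerulean-Runt domain / Medium: Tris 50 mM pH 7.5, KCl, K2SO4, 0.01% BSA / Timing: protein complex preformed 1 h, compound exposure 1 h, room temperature, dark / Measured by: FRET, excitation 422 nm, emission at 530 and 480 nm / Evaluation: loss of energy transfer signal / Control set: 5 µM unlabeled CBFb as full-inhibition high control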
Runt-SMMHC FRET: blocks binding of human RUNX1 Runt domain to CBFb-SMMHC. Q01196+Q13951. Cerulean-Runt/Venus-CBFb-SMMHC FRET ratio 530/480, 1 h. inhibition, % at 20 µM. actives 0.74% (n = 220,000). AID 1434;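 active = mean inhibition across duplicate retests at 20 µM reaching about 50%, limit read from the data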;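 also: 0% = DMSO wells and 100% = wells with excess untagged CBFb-SMMHC; inhibitors lower the FRET ratio by blocking Runt binding to CBFb-SMMHC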
Hck Nef HTS: inhibitors of human Hck kinase activated by Nef | P08631 | Recombinant Hck-YEEI plus Nef, Z-Lyte FRET kinase assay | inhibition, % at 20 µM | actives 0.68% (n = 220,000) | AID 463187;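 active = Hck-Nef kinase inhibition above about 50%, limit read from the data; inactive = inhibition below that limit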;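 also: 0% = DMSO with Hck plus Nef and 100% = Hck alone without Nef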
RanGTP-Imp inh: disruptors of Ran-importin-beta complex formation – biochemical, FRET, CFP-Ran, YFP-importin-beta, homogeneous, primary screen; cell-free CFP-Ran/YFP-importin-beta FRET ratio; actives 1.1% (n = 300,000); AID 2216; inhibition, % (test concentration not listed);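 active = more than half of the replicate wells show a fall in the fluorescence ratio signal beyond about 16%, limit read from the data, passing the limit was not always enough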;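 also: 0% = DMSO wells and 100% = Ran loaded with GDP instead of GTP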
Numbers without * were called inactive; ? = inconclusive; / = not tested or not shown; + = active, no number.

SMILES	Runt-CBFb FRET	Runt-SMMHC FRET	Hck Nef HTS	RanGTP-Imp inh
COc1cc(/C=C(\C#N)c2nc3ccccc3[nH]2)cc(Br)c1OCc1ccccc1	-8.5	-65.7	6.8	11.1
O=C(CN1CCN(Cc2ccccc2)CC1)Nc1cccc(C(F)(F)F)c1	-3.3	-2.8	0.5	0.6
COc1cc2ncnc(NCc3cccc(Cl)c3)c2cc1OC	-2.5	2.2	65.4*	2.1
Cc1nc2ccc3nc(NC(=O)c4ccco4)sc3c2s1	/	/	-0.1	2.2
Cn1nccc1C(=O)Nc1sc2c(c1C#N)CCCC2	/	/	/	-2.8
O=C1OC(c2ccc(Cl)cc2)=C/C1=C/c1cccnc1	/	/	/	3.6
CN1CCN(c2nc3ccccn3c(=O)c2C=O)CC1	/	/	/	99.7*
CCN(Cc1ccccc1)c1ccc(/C=N/N=C(N)N)cc1	-3.1	6.1	12.3	38.3*
CC1CN(CC(=O)N2CCc3[nH]c4ccccc4c3C2)CC(C)O1 (stereo unspecified)	-27.5	-7.4	-1.9	27.7*
COC(CNC(=O)c1c[nH]c2ccc(S(=O)(=O)N(C)c3ccc(F)cc3)cc2c1=O)OC	/	/	/	-1.2
COc1ccccc1NC(=O)c1cc(S(=O)(=O)N2CCCC2)cn1C	/	/	/	2.5
Cc1cc(-c2ccccc2)c2c(n1)sc1c(O)cc(=O)[nH]c12	21.9	5.0	20.0	8.6
COc1cc(Nc2nc(-c3ccccc3)c3cc(C)ccc3n2)cc(OC)c1OC	-7.1	-13.2	-0.3	0.5
NC(=S)N/N=C/c1coc2cc(Br)ccc2c1=O	0.9	-4.9	30.2	5.7
CCCCn1c(NC(=O)c2ccco2)c(S(=O)(=O)c2ccc(C)cc2)c2nc3ccccc3nc21	4.4	46.5	48.8	48.8*
C=CCn1c(=N)c(C(=O)NCCCOC)cc2c(=O)n3cccc(C)c3nc21	18.1	61.3*	199.6*	+
CC1CN(Cc2cc(=O)oc3cc(O)c(Cl)cc23)CC(C)O1 (stereo unspecified)	/	/	/	60.9*
Cc1ccc(S(=O)(=O)c2cc3c(=O)n4cccc(C)c4nc3n(Cc3ccncc3)c2=N)cc1	/	/	/	112.4*
Cc1ccc(CNc2nc(N)c([N+](=O)[O-])c(NCc3ccccc3)n2)cc1	-0.6	3.4	0.6	-4.1
CCn1nc(NC(=O)Cc2ccc(OC)cc2)c2cc3cccc(C)c3nc21	82.1*	82.5*	22.9	24.2*
COc1cc(C(=O)N2CCN(Cc3ccc4c(c3)OCO4)CC2)cc(OC)c1OC	/	/	/	4.6
O=C(NCCc1ccc(Cl)cc1)C1CCCN1C(=O)Nc1ccccc1 (stereo unspecified)	/	/	/	1.0
CC1(C)c2ssc(=S)c2-c2ccccc2N1C(=O)c1ccco1	122.0*	-2.3	5.3	-5.7
COC(=O)C1CCN(Cc2cc(=O)oc3cc(OC)ccc23)CC1	0.4	3.6	0.2	4.3
O=C(O)c1ccc(N=c2oc3cc(O)ccc3cc2C(=O)NCc2ccccc2)cc1	3.5	88.4*	39.8	168.8*
SMILES	Runt-CBFb FRET	Runt-SMMHC FRET	Hck Nef HTS	RanGTP-Imp inh
COC(=O)C1=CN(CCCN2CCCC2=O)C=C(C(=O)OC)C1c1cccs1	23.7	86.8*	29.6	?
Cn1c(N)c(S(=O)(=O)N2CCN(c3ccccc3Cl)CC2)c(=O)n(C)c1=O	/	/	/	26.2*
O=C(NCc1ccccn1)c1cc2c(ccc3ccccc32)oc1=O	104.1*	/	-11.7	36.8*
CNC(=S)Nc1cccc(C(C)=O)c1	-2.1	0.3	72.6*	-9.0
CCn1nc(NC(=O)Cc2ccc(OC)cc2)c2cc3cc(C)ccc3nc21	22.0	38.9	-6.1	18.9*
CCC(=O)Nc1nnc(/C=C/c2ccc(OC)cc2)s1	-2.2	0.6	2.5	1.0
O=c1[nH]c(-c2ccc(F)cc2)nc2c1sc(=S)n2-c1ccccc1	-1.3	2.7	0.8	-0.4
COc1ccc(/C=C/c2nnc(NC(=O)CSc3ccc(C)cc3)s2)cc1	1.0	123.5*	23.3	7.0
CCCCNC(=O)Oc1c(Br)cc2sc(=O)oc2c1Br	23.4	8.4	56.0*	/
O=c1cc(N2CCC3(CC2)OCCO3)[nH]c(=O)n1-c1ccc(Cl)cc1	10.6	32.4	-0.6	11.9
Cc1c(Cc2ccccc2)c(=O)oc2cc(O)cc(O)c12	23.5	63.2*	41.6	4.4
CCCNC(=O)c1c(N)n(-c2cccc(OC)c2)c2nc3ccccc3nc12	62.4*	-19.9	76.5*	79.7*
CCCCCCc1c(C)c2ccc(OCC(=O)N[C@@H](Cc3ccccc3)C(=O)O)cc2oc1=O	/	/	/	-4.4
COC(=O)Cc1c(C)c2ccc(O)c(CN3CCCC(C)C3)c2oc1=O (stereo unspecified)	98.1*	111.6*	75.3*	21.9*
O=c1cc(N2CCCCCC2)[nH]c(=O)n1-c1ccccc1Cl	-1.2	1.1	16.2	/
COc1cc([N+](=O)[O-])ccc1NC(=O)NNC(=O)c1sccc1C	/	/	/	-0.2
CN1CCc2c(C#N)c(N3CCOCC3)nc(NCC3CCCO3)c2C1 (stereo unspecified)	32.6	6.3	10.6	70.5*
CC(C)c1ccc(OCC(=O)Nc2ccccc2C(=O)N2CCOCC2)cc1	/	/	/	3.4
O=C(O)c1cccc(-n2cccc2/C=C2/NC(=O)N(c3ccc(Cl)cc3)C2=O)c1	39.0	12.6	82.4*	/
c1ccc(CNc2ncnc3nc[nH]c23)cc1	-0.4	-2.1	1.0	-5.3
Cn1c(=N)c(S(=O)(=O)c2ccccc2)cc2c(=O)n3ccccc3nc21	46.8	61.6*	16.8	/
COc1ccc(-n2nnnc2SCC(=O)N2CCOCC2)cc1	-0.3	-2.0	20.2	7.3
CC1C2(C)OC(=N)C(C#N)(C(C)O2)C1(C#N)C#N (stereo unspecified)	101.0*	52.2*	10.8	21.7*
Cc1ccc(OCCCN2CCOCC2)cc1	/	/	/	0.0
COc1ccccc1NC(=O)N1CCC(NC(=O)C2CCCCC2)CC1	/	/	/	-1.9
SMILES	Runt-CBFb FRET	Runt-SMMHC FRET	Hck Nef HTS	RanGTP-Imp inh
O=C(Nc1ccc(O)c(-c2nc3ccccc3s2)c1)c1cccs1	-8.1	-43.0	0.5	1.3
O=c1[nH][nH]c2cc(=O)n(-c3cccc(C(F)(F)F)c3)nc12	-5.9	-7.7	29.9	0.2
CC(C)N1CCc2c(sc(NC(=O)c3ccc(S(=O)(=O)N4CCOCC4)cc3)c2C(N)=O)C1	-5.2	2.0	-4.2	48.8*
Cc1ccc(-n2c(=O)c(C#N)cc3c(=O)n4cccc(C)c4nc32)cc1	122.2*	58.7*	67.1*	92.6*
CCOCCCn1c(=NC(=O)c2cccnc2)c(C(=O)OCC)cc2c(=O)n3ccccc3nc21	65.1*	41.7	31.6	118.6*
CCCCNC(=O)CN1C(=O)c2cccc(N)c2C1=O	20.3	92.8*	-8.7	-3.4
N#C/C(=C\c1c(Oc2ccccc2F)nc2ccccn2c1=O)C(=O)NC1CCS(=O)(=O)C1 (stereo unspecified)	/	/	/	127.8*
CN(c1ccc(OC(=O)CN2C(=O)NC3(CCCC3)C2=O)cc1)S(=O)(=O)c1ccccc1	/	/	/	-0.1
CC(=O)C1C(c2ccc(Br)cc2)C2C(C)=NN=C2CC1(C)O (stereo unspecified)	1.6	2.8	-0.2	2.8
